ChEMBL document CHEMBL1142136, “Contribution of target gene mutations and efflux to decreased susceptibility of Salmonella enterica serovar typhimurium to fluoroquinolones and other antimicrobials” (2007)
In brackets after ≈: the same amount, converted by molar mass.

Key:
Type in all cases: functional, Salmonella enterica subsp. enterica serovar Typhimurium
[1] = tested on: Salmonella typhimurium; test: Antimicrobial activity against Salmonella enterica serovar Typhimurium CHS14 with GyrA D87G mutation
Outline: (§1)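 MICs measured by broth microdilution on the Sensititre automated system and interpreted by CLSI broth microdilution standards. Ciprofloxacin was also tested by agar dilution, widening the range to 0.0075–128 μg/ml. Quality control strains were E. coli ATCC 25922 and 35218, E. faecalis ATCC 29212, S. aureus ATCC 29213 and P. aeruginosa ATCC 27853.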

[2] = tested on: Salmonella typhimurium; test: Antimicrobial activity against Salmonella enterica serovar Typhimurium S21-2 gyrA+ with ParC S80I mutation; outline: as §1
[3] = tested on: Salmonella typhimurium; test: Antimicrobial activity against Salmonella enterica serovar Typhimurium CS9 acrAB::Kan with GyrA S83F, D87N, ParC S80I mutation; outline: as §1
[4] = tested on: Salmonella typhimurium; test: Antimicrobial activity against Salmonella enterica serovar Typhimurium S21 gyrA+; outline: as §1
[5] = tested on: Salmonella typhimurium; test: Antimicrobial activity against Salmonella enterica serovar Typhimurium CS9 with GyrA S83F, D87N, ParC S80I mutation; outline: as §1
[6] = tested on: Salmonella typhimurium; test: Antimicrobial activity against Salmonella enterica serovar Typhimurium CS3 tolC::Kan with GyrA S83F, D87N, parC S80I mutation; outline: as §1
[7] = tested on: Salmonella typhimurium; test: Antimicrobial activity against Salmonella enterica serovar Typhimurium CHS38 gyrA+ with GyrA D87G mutation; outline: as §1
[8] = tested on: Salmonella typhimurium; test: Antimicrobial activity against Salmonella enterica serovar Typhimurium S21-3 gyrA+ with ParC S80I mutation; outline: as §1
[9] = tested on: Salmonella typhimurium; test: Antimicrobial activity against Salmonella enterica serovar Typhimurium S21-3 with GyrA S83F, ParC S80I mutation; outline: as §1
[10] = tested on: Salmonella typhimurium; test: Antimicrobial activity against Salmonella enterica serovar Typhimurium CS1 tolC::Kan with GyrA S83F, D87N, ParC S80I mutation; outline: as §1
[11] = tested on: Salmonella typhimurium; test: Antimicrobial activity against Salmonella enterica serovar Typhimurium CS3 gyrA+ with GyrA S83F, D87N, ParC S80I mutation; outline: as §1
[12] = tested on: Salmonella typhimurium; test: Antimicrobial activity against Salmonella enterica serovar Typhimurium S21-3 acrAB::Kan with GyrA S83F, ParC S80I mutation; outline: as §1
[13] = tested on: Salmonella typhimurium; test: Antimicrobial activity against Salmonella enterica serovar Typhimurium CHS14 tolC::Kan with GyrA D87G mutant; outline: as §1
[14] = tested on: Salmonella typhimurium; test: Antimicrobial activity against Salmonella enterica serovar Typhimurium CS1 with GyrA S83F, D87N, ParC S80I mutation; outline: as §1
[15] = tested on: Salmonella typhimurium; test: Antimicrobial activity against Salmonella enterica serovar Typhimurium CHS38 with GyrA D87G mutation; outline: as §1
[16] = tested on: Salmonella typhimurium; test: Antimicrobial activity against Salmonella enterica serovar Typhimurium S21 tolC::Kan
Outline: (§2)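 MICs by automated broth microdilution panels, interpreted to CLSI broth microdilution standards. Ciprofloxacin additionally tested by agar dilution across 0.0075 to 128 μg/ml. Quality control strains: E. coli ATCC 25922 and 35218, Enterococcus faecalis ATCC 29212, S. aureus ATCC 29213, P. aeruginosa ATCC 27853. Test strains are kanamycin-marked deletion mutants of ground-beef isolate S21.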

[17] = tested on: Salmonella typhimurium; test: Antimicrobial activity against Salmonella enterica serovar Typhimurium CS9 tolC::Kan with GyrA S83F, D87N, ParC S80I mutation; outline: as §1
[18] = tested on: Salmonella typhimurium; test: Antimicrobial activity against Salmonella enterica serovar Typhimurium CHS18 acrAB::Kan with GyrA S38F mutation; outline: as §1
[19] = tested on: Salmonella typhimurium; test: Antimicrobial activity against Salmonella enterica serovar Typhimurium CS1 acrAB::Kan with GyrA S83F, D87N, ParC S80I mutation; outline: as §1
[20] = tested on: Salmonella typhimurium; test: Antimicrobial activity against Salmonella enterica serovar Typhimurium S21-4 with GyrA S83F, ParC S80I mutation; outline: as §1
[21] = tested on: Salmonella typhimurium; test: Antimicrobial activity against Salmonella enterica serovar Typhimurium S21-4 acrAB::Kan with GyrA S83F, ParC S80I mutation; outline: as §1
[22] = tested on: Salmonella typhimurium; test: Antimicrobial activity against Salmonella enterica serovar Typhimurium CHS18 gyrA+ with GyrA S38F mutation; outline: as §1
[23] = tested on: Salmonella typhimurium; test: Antimicrobial activity against Salmonella enterica serovar Typhimurium S21-2 tolC::Kan with GyrA S83F, ParC S80I mutation; outline: as §1
[24] = tested on: Salmonella typhimurium; test: Antimicrobial activity against Salmonella enterica serovar Typhimurium S21-2 with GyrA S83F, ParC S80I mutation; outline: as §1
[25] = tested on: Salmonella typhimurium; test: Antimicrobial activity against Salmonella enterica serovar Typhimurium CHS38 acrAB::Kan with GyrA D87G mutation; outline: as §1
[26] = tested on: Salmonella typhimurium; test: Antimicrobial activity against Salmonella enterica serovar Typhimurium CHS18 with GyrA S38F mutation; outline: as §1
[27] = tested on: Salmonella typhimurium; test: Antimicrobial activity against Salmonella enterica serovar Typhimurium S21 acrAB::Kan; outline: as §2
[28] = tested on: Salmonella typhimurium; test: Antimicrobial activity against Salmonella enterica serovar Typhimurium CS3 with GyrA S83F, D87N, ParC S80I mutation; outline: as §1
[29] = tested on: Salmonella typhimurium; test: Antimicrobial activity against Salmonella enterica serovar Typhimurium S21-4 tolC::Kan with GyrA S83F, ParC S80I mutation; outline: as §1
[30] = tested on: Salmonella typhimurium; test: Antimicrobial activity against Salmonella enterica serovar Typhimurium CHS14 acrAB::Kan with GyrA D87G mutation; outline: as §1
[31] = tested on: Salmonella typhimurium; test: Antimicrobial activity against Salmonella enterica serovar Typhimurium S21-1 tolC::Kan with GyrA S83F mutation; outline: as §1
[32] = tested on: Salmonella typhimurium; test: Antimicrobial activity against Salmonella enterica serovar Typhimurium GyrA S21-1 acrAB::Kan with GyrA S83F mutation; outline: as §1
[33] = tested on: Salmonella typhimurium; test: Antimicrobial activity against Salmonella enterica serovar Typhimurium S21-1 GyrA S83F mutant; outline: as §1
[34] = tested on: Salmonella typhimurium; test: Antimicrobial activity against Salmonella enterica serovar Typhimurium CS1 gyrA+ with GyrA S83F, D87N, ParC S80I mutation; outline: as §1
[35] = tested on: Salmonella typhimurium; test: Antimicrobial activity against Salmonella enterica serovar Typhimurium S21-4 gyrA+ with ParC S80I mutation; outline: as §1
[36] = tested on: Salmonella typhimurium; test: Antimicrobial activity against Salmonella enterica serovar Typhimurium CHS18 tolC::Kan with GyrA S38F mutation; outline: as §1
[37] = tested on: Salmonella typhimurium; test: Antimicrobial activity against Salmonella enterica serovar Typhimurium CHS14 gyrA+ with GyrA D87G mutation; outline: as §1
[38] = tested on: Salmonella typhimurium; test: Antimicrobial activity against Salmonella enterica serovar Typhimurium CHS38 tolC::Kan with GyrA D87G mutation; outline: as §1
[39] = tested on: Salmonella typhimurium; test: Antimicrobial activity against Salmonella enterica serovar Typhimurium S21-3 tolC::Kan with GyrA S83F, ParC S80I mutation; outline: as §1
[40] = tested on: Salmonella typhimurium; test: Antimicrobial activity against Salmonella enterica serovar Typhimurium S21-2 acrAB::Kan with GyrA S83F, ParC S80I mutation; outline: as §1
[41] = tested on: Salmonella typhimurium; test: Antimicrobial activity against Salmonella enterica serovar Typhimurium CS3 acrAB::Kan with GyrA S83F, D87N, ParC S80I mutation; outline: as §1
[42] = tested on: Salmonella typhimurium; test: Antimicrobial activity against Salmonella enterica serovar Typhimurium CS9 gyrA+ with GyrA S83F, D87N, ParC S80I mutation; outline: as §1
[43] = tested on: Salmonella typhimurium; test: Antimicrobial activity against Salmonella enterica serovar Typhimurium S21-1 gyrA+; outline: as §1
[44] = tested on: Salmonella typhimurium; test: Antimicrobial activity against Salmonella enterica serovar Typhimurium S21; outline: as §1

## C[C@@H]1CN(c2c(F)c(F)c3c(=O)c(C(=O)O)cn(C4CC4)c3c2F)C[C@H](C)N1 [ORBIFLOXACIN]
[1]
  MIC: 1 µg/mL (≈ 2.53 µM)
[2]
  MIC: 2 µg/mL (≈ 5.06 µM)
[3]
  MIC: 4 µg/mL (≈ 10.1 µM)
[4]
  MIC: 0.12 µg/mL (≈ 0.304 µM)
[5]
  MIC: > 16 µg/mL
[6]
  MIC: 4 µg/mL (≈ 10.1 µM)
[7]
  MIC: < 0.15 µg/mL
[8]
  MIC: 2 µg/mL (≈ 5.06 µM)
[9]
  MIC: 16 µg/mL (≈ 40.5 µM)
[10]
  MIC: 4 µg/mL (≈ 10.1 µM)
[11]
  MIC: 0.25 µg/mL (≈ 0.632 µM)
[12]
  MIC: 0.5 µg/mL (≈ 1.26 µM)
[13]
  MIC: 0.03 µg/mL (≈ 0.0759 µM)
[14]
  MIC: > 16 µg/mL
[15]
  MIC: 0.5 µg/mL (≈ 1.26 µM)
[16]
  MIC: < 0.015 µg/mL
[17]
  MIC: 4 µg/mL (≈ 10.1 µM)
[18]
  MIC: 0.5 µg/mL (≈ 1.26 µM)
[19]
  MIC: 4 µg/mL (≈ 10.1 µM)
[20]
  MIC: 16 µg/mL (≈ 40.5 µM)
[21]
  MIC: 0.12 µg/mL (≈ 0.304 µM)
[22]
  MIC: 0.12 µg/mL (≈ 0.304 µM)
[23]
  MIC: 0.25 µg/mL (≈ 0.632 µM)
[24]
  MIC: 16 µg/mL (≈ 40.5 µM)
[25]
  MIC: 0.06 µg/mL (≈ 0.152 µM)
[26]
  MIC: 1 µg/mL (≈ 2.53 µM)
[27]
  MIC: < 0.015 µg/mL
[28]
  MIC: > 16 µg/mL
[29]
  MIC: 0.12 µg/mL (≈ 0.304 µM)
[30]
  MIC: 0.03 µg/mL (≈ 0.0759 µM)
[31]
  MIC: 0.12 µg/mL (≈ 0.304 µM)
[32]
  MIC: 0.12 µg/mL (≈ 0.304 µM)
[33]
  MIC: 2 µg/mL (≈ 5.06 µM)
[34]
  MIC: 0.25 µg/mL (≈ 0.632 µM)
[35]
  MIC: 8 µg/mL (≈ 20.2 µM)
[36]
  MIC: 0.06 µg/mL (≈ 0.152 µM)
[37]
  MIC: 0.12 µg/mL (≈ 0.304 µM)
[38]
  MIC: < 0.015 µg/mL
[39]
  MIC: 0.5 µg/mL (≈ 1.26 µM)
[40]
  MIC: 0.25 µg/mL (≈ 0.632 µM)
[41]
  MIC: 4 µg/mL (≈ 10.1 µM)
[42]
  MIC: 0.25 µg/mL (≈ 0.632 µM)
[43]
  MIC: 0.12 µg/mL (≈ 0.304 µM)
[44]
  MIC: 0.12 µg/mL (≈ 0.304 µM)

## CCn1cc(C(=O)O)c(=O)c2cc(F)c(N3CCNCC3)nc21 [ENOXACIN]
[1]
  MIC: 1 µg/mL (≈ 3.12 µM)
[2]
  MIC: 1 µg/mL (≈ 3.12 µM)
[3]
  MIC: 4 µg/mL (≈ 12.5 µM)
[4]
  MIC: 0.06 µg/mL (≈ 0.187 µM)
[5]
  MIC: 16 µg/mL (≈ 49.9 µM)
[6]
  MIC: 4 µg/mL (≈ 12.5 µM)
[7]
  MIC: < 0.015 µg/mL
[8]
  MIC: 2 µg/mL (≈ 6.24 µM)
[9]
  MIC: > 16 µg/mL
[10]
  MIC: 4 µg/mL (≈ 12.5 µM)
[11]
  MIC: 0.06 µg/mL (≈ 0.187 µM)
[12]
  MIC: 0.25 µg/mL (≈ 0.78 µM)
[13]
  MIC: < 0.015 µg/mL
[14]
  MIC: 16 µg/mL (≈ 49.9 µM)
[15]
  MIC: 0.12 µg/mL (≈ 0.375 µM)
[16]
  MIC: < 0.015 µg/mL
[17]
  MIC: 4 µg/mL (≈ 12.5 µM)
[18]
  MIC: 0.25 µg/mL (≈ 0.78 µM)
[19]
  MIC: 4 µg/mL (≈ 12.5 µM)
[20]
  MIC: > 16 µg/mL
[21]
  MIC: 0.12 µg/mL (≈ 0.375 µM)
[22]
  MIC: 0.12 µg/mL (≈ 0.375 µM)
[23]
  MIC: 0.12 µg/mL (≈ 0.375 µM)
[24]
  MIC: 8 µg/mL (≈ 25 µM)
[25]
  MIC: 0.03 µg/mL (≈ 0.0937 µM)
[26]
  MIC: 0.5 µg/mL (≈ 1.56 µM)
[27]
  MIC: < 0.015 µg/mL
[28]
  MIC: 16 µg/mL (≈ 49.9 µM)
[29]
  MIC: 0.12 µg/mL (≈ 0.375 µM)
[30]
  MIC: 0.03 µg/mL (≈ 0.0937 µM)
[31]
  MIC: 0.06 µg/mL (≈ 0.187 µM)
[32]
  MIC: 0.06 µg/mL (≈ 0.187 µM)
[33]
  MIC: 0.5 µg/mL (≈ 1.56 µM)
[34]
  MIC: 0.06 µg/mL (≈ 0.187 µM)
[35]
  MIC: 4 µg/mL (≈ 12.5 µM)
[36]
  MIC: 0.03 µg/mL (≈ 0.0937 µM)
[37]
  MIC: 0.06 µg/mL (≈ 0.187 µM)
[38]
  MIC: < 0.015 µg/mL
[39]
  MIC: 0.12 µg/mL (≈ 0.375 µM)
[40]
  MIC: 0.12 µg/mL (≈ 0.375 µM)
[41]
  MIC: 4 µg/mL (≈ 12.5 µM)
[42]
  MIC: 0.06 µg/mL (≈ 0.187 µM)
[43]
  MIC: 0.06 µg/mL (≈ 0.187 µM)
[44]
  MIC: 0.06 µg/mL (≈ 0.187 µM)
